Measurements reported in ChEMBL document CHEMBL2176968, “Identification of less lipophilic riminophenazine derivatives for the treatment of drug-resistant tuberculosis” (J Med Chem, 2012).
In brackets after ≈: the same amount, converted by molar mass.

Columns and labels:
[1] = test system: Mycobacterium tuberculosis; experiment: Antimycobacterial activity against Mycobacterium tuberculosis H37Rv ATCC 27294 after 7 days by microplate Alamar blue assay; format: functional; conditions: H37Rv ATCC 27294, 168 h
Method in brief: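 Run in 96-well plates against M. tuberculosis H37Rv using the Alamar Blue read-out. The MIC was taken as the lowest concentration giving >90% growth inhibition.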

[2] = Selectivity index, ratio of IC50 for african green monkey Vero cells to MIC for Mycobacterium tuberculosis H37Rv ATCC 27294; format: functional
[3] = Acute toxicity in mouse; format: organism-based; conditions: in vivo
[4] = test system: Vero; experiment: Cytotoxicity against african green monkey Vero cells after 48 hrs by MTT assay; format: cell-based; conditions: Chlorocebus sabaeus
Method in brief: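 Vero cells were exposed to compound. The IC50 was taken as the concentration inhibiting 50% of growth relative to an untreated control.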

[5] = AUC (0 to 24 hrs) in BALB/c mouse at 20 mg/kg, po; format: ADME, organism-based; parameters: time < 24 hr, dose 20 mg/kg, route oral; conditions: plasma
[6] = Octanol-water partition coefficient, log P of the compound; format: physicochemical
[7] = test system: Mus musculus; experiment: Acute toxicity in mouse assessed as survival at 500 mg/kg, po measured for 7 days; format: organism-based; parameters: dose 500 mg/kg, route oral; conditions: in vivo, 168 h
Method in brief: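 Mice given one oral dose of 500 mg/kg, then observed for 7 days. The number of surviving mice was recorded.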

[8] = Half life in BALB/c mouse at 20 mg/kg, po; format: ADME, organism-based; parameters: dose 20 mg/kg, route oral; conditions: in vivo
[9] = Cmax in BALB/c mouse at 20 mg/kg, po; format: ADME, organism-based; parameters: dose 20 mg/kg, route oral; conditions: in vivo
[10] = Aqueous solubility of the compound in 100 ml buffer solution at pH 1.0; format: physicochemical
Method in brief: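 Solubility was measured in pH 1 buffer and reported in g/100 mL.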

Row | SMILES | MIC [1] [µg/mL] | Selectivity Index [2] | LD50 [3] [mg/kg] | IC50 [4] [µg/mL] | AUC(0-t) at 24 h [5] [ng·h/mL] | logP [6] | Activity [7] | half-life [8] [h] | Cmax [9] [ng/mL] | solubility [10] [g]
1 | CC(C)/N=c1\cc2n(-c3ccc(Cl)cc3)c3ccccc3nc-2cc1Nc1cccnc1 | 0.03 (≈ 0.0682 µM) | 273 | 422 | 8.2 (≈ 18.6 µM) | – | – | – | – | – | –
2 | COc1ncccc1Nc1cc2nc3ccccc3n(-c3ccc(Cl)cc3)c-2c/c1=N\C1CCOCC1 | 0.016 (≈ 0.0312 µM) | 4000 | – | > 64 | 33100 | 4.15 | Non-toxic | 6.62 | 2010 | –
3 | COC1CCC(/N=c2\cc3n(-c4ccc(Br)cc4)c4ccccc4nc-3cc2Nc2cccnc2C)CC1 (stereo not drawn) | 0.015 (≈ 0.0264 µM) | 2788 | – | 41.8 (≈ 73.6 µM) | – | – | Toxic | – | – | –
4 | COc1ncccc1Nc1cc2nc3ccccc3n(-c3ccc(Br)cc3)c-2c/c1=N\C1CCOCC1 | 0.02 (≈ 0.0359 µM) | 3200 | – | > 64 | – | – | Non-toxic | – | – | –
5 | COc1ncccc1Nc1cc2nc3ccccc3n(-c3ccc(Cl)cc3)c-2c/c1=N\C1CCC(OC)CC1 (stereo not drawn) | 0.016 (≈ 0.0296 µM) | 4000 | – | > 64 | 43900 | 3.74 | Non-toxic | 7 | 3010 | –
6 | COc1ncccc1Nc1cc2nc3ccccc3n(-c3ccc(C(F)(F)F)cc3)c-2c/c1=N\C(C)C | 0.029 (≈ 0.0576 µM) | 2207 | – | > 64 | – | – | Non-toxic | – | – | –
7 | COc1ncccc1Nc1cc2nc3ccccc3n(-c3ccc(C(F)(F)F)cc3)c-2c/c1=N\C1CCOCC1 | 0.016 (≈ 0.0293 µM) | 4000 | – | > 64 | – | – | Non-toxic | – | – | –
8 | COC1CCC(/N=c2\cc3n(-c4ccc(Cl)cc4)c4ccccc4nc-3cc2Nc2cccnc2C)CC1 (stereo not drawn) | 0.011 (≈ 0.021 µM) | 3195 | – | 35.1 (≈ 67.1 µM) | – | – | Toxic | – | – | –
9 | CC(C)/N=c1\cc2n(-c3ccc(Cl)cc3)c3ccccc3nc-2cc1Nc1ccc(Cl)cc1 [CLOFAZIMINE] | 0.12 (≈ 0.253 µM) | 572 | > 3000 | 68.6 (≈ 145 µM) | 6960 | 5.34 | – | 29.7 | 380 | –
10 | COc1ncccc1Nc1cc2nc3ccccc3n(-c3ccc(OC(F)(F)F)cc3)c-2c/c1=N\C1CCC(OC)CC1 (stereo not drawn) | 0.016 (≈ 0.0271 µM) | 4000 | – | > 64 | 24100 | 4.52 | Non-toxic | 41.2 | 1300 | –
11 | COc1ncccc1Nc1cc2nc3ccccc3n(-c3ccc(F)cc3)c-2c/c1=N\C1CCC(OC)CC1 (stereo not drawn) | 0.016 (≈ 0.0306 µM) | 4000 | – | > 64 | 45400 | 4.82 | Non-toxic | 7.9 | 3650 | –
12 | COC1CCC(/N=c2\cc3n(-c4ccc(Cl)cc4)c4ccccc4nc-3cc2Nc2ccc(C)nc2)CC1 (stereo not drawn) | 0.016 (≈ 0.0305 µM) | 3180 | – | 50.9 (≈ 97.1 µM) | 22100 | 4.11 | Non-toxic | 16.1 | 1560 | –
13 | Cc1ncccc1Nc1cc2nc3ccccc3n(-c3ccc(C(F)(F)F)cc3)c-2c/c1=N\C1CCOCC1 | 0.011 (≈ 0.0208 µM) | 5818 | – | > 64 | – | – | Toxic | – | – | –
14 | COC1CCC(/N=c2\cc3n(-c4ccc(F)cc4)c4ccccc4nc-3cc2Nc2cccnc2C)CC1 (stereo not drawn) | 0.019 (≈ 0.0374 µM) | 3368 | – | > 64 | – | – | Toxic | – | – | –
15 | COc1ncccc1Nc1cc2nc3ccccc3n(-c3ccc(F)cc3)c-2c/c1=N\C(C)C | 0.03 (≈ 0.0661 µM) | 2133 | – | > 64 | 52400 | 4.07 | Non-toxic | 17.5 | 3020 | 0.7
16 | COc1ncccc1Nc1cc2nc3ccccc3n(-c3ccc(Br)cc3)c-2c/c1=N\C1CCC(OC)CC1 (stereo not drawn) | 0.031 (≈ 0.053 µM) | 2065 | – | > 64 | – | – | Non-toxic | – | – | –
